Reference: ChEMBL document CHEMBL2380298, “Synthesis and antimicrobial activity of novel amphiphilic aromatic amino alcohols” (2013)

Tests used:
Assay type in all cases: functional
[1] = tested on: Staphylococcus aureus; assay: Bactericidal activity against Staphylococcus aureus ATCC 29213 after 24 hrs; details: ATCC 29213, 24 h
Outline: (§1)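 Bactericidal concentration: 0.1 ml from wells at the MIC dilution and the dilutions on either side was streaked onto tryptic soy agar and incubated 24 h. It was taken as the lowest drug concentration giving no growth (100% killing).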

[2] = tested on: Staphylococcus aureus; assay: Antimicrobial activity against methicillin-resistant Staphylococcus aureus clinical isolate by broth dilution method
[3] = tested on: Staphylococcus aureus; assay: Antimicrobial activity against methicillin-resistant Staphylococcus aureus clinical isolate 231 by broth dilution method
[4] = tested on: Staphylococcus aureus; assay: Bactericidal activity against methicillin-resistant Staphylococcus aureus clinical isolate 237 after 24 hrs; details: isolate 237, 24 h; outline: as §1
[5] = tested on: Staphylococcus aureus; assay: Bactericidal activity against methicillin-resistant Staphylococcus aureus clinical isolate 255 after 24 hrs; details: isolate 255, 24 h; outline: as §1
[6] = tested on: Staphylococcus aureus; assay: Antimicrobial activity against methicillin-resistant Staphylococcus aureus clinical isolate 264 by broth dilution method
[7] = tested on: Staphylococcus aureus; assay: Antimicrobial activity against methicillin-resistant Staphylococcus aureus clinical isolate 255 by broth dilution method
[8] = tested on: Candida parapsilosis; assay: Antimicrobial activity against Candida parapsilosis ATCC 90030 by broth dilution method; details: Lodderomyces parapsilosis
[9] = tested on: Escherichia coli; assay: Bactericidal activity against Escherichia coli ATCC 11229 after 24 hrs; details: ATCC 11229, 24 h
Outline: (§2)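 MBC: after MIC determination, 0.1 ml from the MIC well and from two dilutions either side streaked on tryptic soy agar, incubated 24 h; MBC taken as lowest concentration giving no growth (100% kill).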

[10] = tested on: Staphylococcus aureus; assay: Antimicrobial activity against methicillin-resistant Staphylococcus aureus clinical isolate 257 by broth dilution method
[11] = tested on: Staphylococcus aureus; assay: Antimicrobial activity against methicillin-resistant Staphylococcus aureus clinical isolate 259 by broth dilution method
[12] = tested on: Staphylococcus aureus; assay: Antimicrobial activity against methicillin-resistant Staphylococcus aureus clinical isolate 176 by broth dilution method
[13] = tested on: Escherichia coli; assay: Antimicrobial activity against Escherichia coli ATCC 11229 by broth dilution method
[14] = tested on: Staphylococcus aureus; assay: Bactericidal activity against methicillin-resistant Staphylococcus aureus clinical isolate 225 after 24 hrs; details: isolate 225, 24 h; outline: as §1
[15] = tested on: Staphylococcus aureus; assay: Bactericidal activity against methicillin-resistant Staphylococcus aureus clinical isolate 232 after 24 hrs; details: isolate 232, 24 h; outline: as §1
[16] = tested on: Staphylococcus epidermidis; assay: Antimicrobial activity against Staphylococcus epidermidis ATCC 12228 by broth dilution method
[17] = tested on: Staphylococcus aureus; assay: Antimicrobial activity against methicillin-resistant Staphylococcus aureus clinical isolate 260 by broth dilution method
[18] = tested on: Staphylococcus aureus; assay: Bactericidal activity against methicillin-resistant Staphylococcus aureus clinical isolate 218 after 24 hrs; details: isolate 218, 24 h; outline: as §1
[19] = tested on: Pseudomonas aeruginosa; assay: Antimicrobial activity against Pseudomonas aeruginosa ATCC 27853 by broth dilution method
[20] = tested on: Staphylococcus aureus; assay: Antimicrobial activity against methicillin-resistant Staphylococcus aureus clinical isolate 195 by broth dilution method
[21] = tested on: Staphylococcus aureus; assay: Antimicrobial activity against methicillin-resistant Staphylococcus aureus clinical isolate 218 by broth dilution method
[22] = tested on: Staphylococcus aureus; assay: Antimicrobial activity against methicillin-resistant Staphylococcus aureus clinical isolate 225 by broth dilution method
[23] = tested on: Staphylococcus aureus; assay: Antimicrobial activity against methicillin-resistant Staphylococcus aureus clinical isolate 238 by broth dilution method
[24] = tested on: Staphylococcus aureus; assay: Antimicrobial activity against methicillin-resistant Staphylococcus aureus clinical isolate 207 by broth dilution method
[25] = tested on: Staphylococcus aureus; assay: Bactericidal activity against methicillin-resistant Staphylococcus aureus clinical isolate 236 after 24 hrs; details: isolate 236, 24 h; outline: as §1
[26] = tested on: Candida tropicalis; assay: Antimicrobial activity against Candida tropicalis ATCC 750 by broth dilution method
[27] = tested on: Staphylococcus aureus; assay: Antimicrobial activity against methicillin-resistant Staphylococcus aureus clinical isolate 178 by broth dilution method
[28] = tested on: Staphylococcus aureus; assay: Bactericidal activity against methicillin-resistant Staphylococcus aureus clinical isolate 260 after 24 hrs; details: isolate 260, 24 h; outline: as §1
[29] = tested on: Staphylococcus aureus; assay: Bactericidal activity against methicillin-resistant Staphylococcus aureus clinical isolate 264 after 24 hrs; details: isolate 264, 24 h; outline: as §1
[30] = tested on: Staphylococcus aureus; assay: Antimicrobial activity against methicillin-resistant Staphylococcus aureus clinical isolate 205 by broth dilution method
[31] = tested on: Staphylococcus aureus; assay: Bactericidal activity against methicillin-resistant Staphylococcus aureus clinical isolate 235 after 24 hrs; details: isolate 235, 24 h; outline: as §1
[32] = tested on: Staphylococcus epidermidis; assay: Bactericidal activity against Staphylococcus epidermidis ATCC 12228 after 24 hrs; details: ATCC 12228, 24 h; outline: as §2
[33] = tested on: Staphylococcus aureus; assay: Antimicrobial activity against methicillin-resistant Staphylococcus aureus clinical isolate 212 by broth dilution method
[34] = tested on: Candida albicans; assay: Antimicrobial activity against Candida albicans ATCC 22019 by broth dilution method
[35] = tested on: Staphylococcus aureus; assay: Bactericidal activity against methicillin-resistant Staphylococcus aureus clinical isolate 259 after 24 hrs; details: isolate 259, 24 h; outline: as §1
[36] = tested on: Staphylococcus aureus; assay: Antimicrobial activity against methicillin-resistant Staphylococcus aureus clinical isolate 235 by broth dilution method
[37] = tested on: Staphylococcus aureus; assay: Bactericidal activity against methicillin-resistant Staphylococcus aureus clinical isolate 257 after 24 hrs; details: isolate 257, 24 h; outline: as §1
[38] = tested on: Staphylococcus aureus; assay: Antimicrobial activity against methicillin-resistant Staphylococcus aureus clinical isolate 227 by broth dilution method
[39] = tested on: Staphylococcus aureus; assay: Antimicrobial activity against methicillin-resistant Staphylococcus aureus clinical isolate 237 by broth dilution method
[40] = tested on: Staphylococcus aureus; assay: Antimicrobial activity against methicillin-resistant Staphylococcus aureus clinical isolate 232 by broth dilution method
[41] = tested on: Staphylococcus aureus; assay: Bactericidal activity against methicillin-resistant Staphylococcus aureus clinical isolate 238 after 24 hrs; details: isolate 238, 24 h; outline: as §1
[42] = tested on: Staphylococcus aureus; assay: Antimicrobial activity against methicillin-resistant Staphylococcus aureus clinical isolate 215 by broth dilution method
[43] = tested on: Staphylococcus aureus; assay: Antimicrobial activity against Staphylococcus aureus ATCC 29213 by broth dilution method
[44] = tested on: Staphylococcus aureus; assay: Antimicrobial activity against methicillin-resistant Staphylococcus aureus clinical isolate 236 by broth dilution method
[45] = tested on: Staphylococcus aureus; assay: Bactericidal activity against methicillin-resistant Staphylococcus aureus clinical isolate 231 after 24 hrs; details: isolate 231, 24 h; outline: as §1
[46] = tested on: Staphylococcus aureus; assay: Bactericidal activity against methicillin-resistant Staphylococcus aureus clinical isolate 212 after 24 hrs; details: isolate 212, 24 h; outline: as §1
[47] = tested on: Nakaseomyces glabratus; assay: Antimicrobial activity against Candida glabrata ATCC 18804 by broth dilution method

## CCCCCCCCOc1ccc(CNC(CO)(CO)CO)cc1.Cl
[1]
  MBC: 32 µg/mL
[2]
  -logMIC: 4.287
[2]; Staphylococcus aureus
  MIC50: 16 µg/mL
  MIC90: 64 µg/mL
[3]
  MIC: 16 µg/mL
[4]
  MBC: 16 µg/mL
[5]
  MBC: 8 µg/mL
[6]
  MIC: 8 µg/mL
[7]
  MIC: 8 µg/mL
[8]
  MIC: 32 µg/mL
[9]
  MBC: 32 µg/mL
[10]
  MIC: 8 µg/mL
[11]
  MIC: 8 µg/mL
[12]
  MIC: 32 µg/mL
[13]
  -logMIC: 4.06
[13]; Escherichia coli, ATCC 11229
  MIC: 32 µg/mL
[14]
  MBC: 512 µg/mL
[15]
  MBC: 16 µg/mL
[16]
  -logMIC: 4.37
[16]; Staphylococcus epidermidis, ATCC 12228
  MIC: 16 µg/mL
[17]
  MIC: 16 µg/mL
[18]
  MBC: 128 µg/mL
[19]
  MIC: > 256 µg/mL
[20]
  MIC: 32 µg/mL
[21]
  MIC: 16 µg/mL
[22]
  MIC: 128 µg/mL
[23]
  MIC: 16 µg/mL
[24]
  MIC: 64 µg/mL
[25]
  MBC: 32 µg/mL
[26]
  MIC: 32 µg/mL
[27]
  MIC: 128 µg/mL
[28]
  MBC: 32 µg/mL
[29]
  MBC: 64 µg/mL
[30]
  MIC: 16 µg/mL
[31]
  MBC: 32 µg/mL
[32]
  MBC: 128 µg/mL
[33]
  MIC: 32 µg/mL
[34]
  MIC: 4 µg/mL
[35]
  MBC: 8 µg/mL
[36]
  MIC: 16 µg/mL
[37]
  MBC: 8 µg/mL
[38]
  MIC: 32 µg/mL
[39]
  MIC: 16 µg/mL
[40]
  MIC: 16 µg/mL
[41]
  MBC: 16 µg/mL
[42]
  MIC: 16 µg/mL
[43]
  -logMIC: 3.67
[43]; Staphylococcus aureus, ATCC 29213
  MIC: 8 µg/mL
[44]
  MIC: 16 µg/mL
[45]
  MBC: 16 µg/mL
[46]
  MBC: 128 µg/mL
[47]
  MIC: 8 µg/mL
